Experimental data: the EternaBench riboswitch data

Test system: MS2 coat protein
Assay: apparent Kd, MS2 coat protein; higher = weaker binding; RNA-MaP array; FMN 200 µM where present
Procedure, shortened: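 Two titrations, one without ligand and one with constant ligand, were run with SNAP-549-labelled MS2 coat protein from 0.7 or 1.5 nM, doubling to 3 µM. The targets were designs transcribed by stalled E. coli RNA polymerase on Illumina sequencing-chip clusters, in 100 mM Tris-HCl pH 7.5, 80 mM KCl, 4 mM MgCl2, BSA, DTT, yeast tRNA and Tween-20. The apparent Kd is the median of filtered per-cluster binding-curve fits, with green signal normalised to red-channel RNA signal and control-cluster median Fmax.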

[1] = designed as: OFF switch for flavin mononucleotide, no ligand
[2] = ligand present: flavin mononucleotide, designed as: OFF switch for flavin mononucleotide
[3] = designed as: ON switch for flavin mononucleotide, no ligand
[4] = ligand present: flavin mononucleotide, designed as: ON switch for flavin mononucleotide

Sequence	apparent Kd [1] [nM]	apparent Kd [2] [nM]	apparent Kd [3] [nM]	apparent Kd [4] [nM]
GCACUGGAUGUAGGAUAUCAGGACGAUAAGUCCUGAGAAGGACAUGAGGAUCACCCAUGUCUCAAAUACCAGUGCAAUAAUAUA	12.3	14.8		
CGUGUUAGAGGAGGAUAUAGCGCAAGAAGGUCGCUAGAAGGCCUUGACAUGAGGAUCACCCAUGUGAUCGGCUCUCUGGGUAAG	211	141		
UAUAUAUAGUAAGGAUAUGUAUAUAUAUUAUAAACAGAAGGUACUGACAUGAGGAUCACCCAUGUUUUAGUGUGGGCAUGUAGA	75.1	96.1		
ACAUGAUAUGUAGGAUAUCACAUUAAUUGAUUAAUAUUUCUAUAUAGAAUUUGAGAAGGACAUUUACAUGAGGAUCACCCAUGU	10.3	10.3		
CACGGAUAGUAGAAGGGUGACAUGAGGAUCACCCAUGUACUUAUUUAUUUAUUACUAUUUCAUACACAGGAUAUACUAUCCGUG			652	176
UUAUCUUGUCAAGGAUAUGUAGUAUUGAUCUGAAAACAUGAGGAUCACCCAUGUAUACGGUGGGAACAGAAGGUGAAUGUUGAA	679	670		
UGAUCUAUGUAGAAGGCCCAUAUCUAUAUUUAGGGAGGAUAUACAUGAGGAUCACCCAUGUAUAGAGCUGGUGGACUGGUCAGC	30.7	88.6		
GUCGUGUUAGGAUAUGGCGGCGGCGGCGUUUGUUGUUGUUGUUAGAAGGAACAUGAGGAUCACCCAUGUAUGAC	43.4	119		
UUACCUUAUGAGAAGGCGGUCAUGAAACAUGAUCGAGGAUAUCAUGUAAACAUGAGGAUCACCCAUGUAUGGGUAUUAUGGUAA			395	53.7
GGAUAGGACAGAGGAUAUACGUGCUAGAGAUACUAGCACAAUUUCCUCACAUGAGGAUCACCCAUGUAGAAGGCUGUCCUAUCG	6.08	26.3		
ACAUGCAUAGCGAUAUGAUCGAGAGAUCAUGUCGCUAAAUUUAGAAGGACAUGAGGAUCACCCAUGUAGGAUAUGGGAGCAUGA			44.7	11.1
GCACUGGAUGUAGGAUAUCAGGACGAUAAGUCCUGAGAAGGACAUGAGGAUCACCCAUGUAAAAUCUCACCAGUGCAUAAUAUA	13.6	16.6		
GCCUUACAUGAGGAUCACCCAUGUGAGGAUAUUAACAGCUGCACUACUGAAGCGGCUGUAAGAAGGCACGUGGU	30.5	37.8		
ACUAGAUGAGGAUAUGCAUAUUUUCGUGUUCUUCUAGGUUAACAUGAGGAUCACCCAUGUAGAAGGCGUCUAUC	22.2	39.7		
CUUUAGUGAGGAUAUCAGUAGUAAUACAAUAGUAUUACUAUUGAGAAGGCACAUGAGGAUCACCCAUGUUCCUC	24.6	141		
UUUAUAUAGUAAGGAUAUGUAUUAUGUUUAUCAACAGAAGGUACUGACAUGAGGAUCACCCAUGUUUUAGUGUGGGCAUGUAGU	218	301		
CACAAUCUAUCUGAGGAUAUCAUGAAAAAAACAUGAGGAUCACCCAUGUGCAGGAAAACUGCAUAUGAGAAGGCAGAUAGAUUGU			770	28.4
GGAUAGGACAGAGGAUAUACGGAUAGGAUCUACUAUCAAACAAGUCCUACAUGAGGAUCACCCAUGUAGAAGGCUGUCCUAUCG	16.9	22.1		
AGCAGACGAGGAUAUAAAUUUGAUAACAUGAGGAUCACCCAUGUGAUCGAUAGAUCAAAUUUAGAAGGCGUCUGCU	647	940		
CAGCACUAUCGAGAGGAUAUGCGGUGAUGGACAUGAGGAUCACCCAUGUUAGCGGUAGCAUCACGGCAGAAGGCUCUGCUGCUGC			28.8	19.9
UUAGUCAUGUUAGGAUAUCCGAUGCGAAGCGUUGGAGAAGGAACAUGAGGAUCACCCAUGUUCUGCGUCUGAGUACAGAUGCUA	29.6	123		
GCUGCGCGAGGAUAUGCGGUUUGUGCUGUGGCCCGUGGCGUACAUGAGGAUCACCCAUGUAGAAGGCGUGUGGG	26.1	28.9		
GCUGCAUAGGCAGGAUAUGCAACAAUGAGAAUAAAAUAUAACUCAUUGACAUGAGGAUCACCCAUGUAGAAGGGCCUGUGCAGU	19	18.2		
GACUAGGCAGGAUAUACAUGAGGAUCACCCAUGUGUCUGCGAUAGGCACGUGAUUACUGUAGAAGGGCCUUGAC		44.1		

Sequence	apparent Kd [1] [nM]	apparent Kd [2] [nM]	apparent Kd [3] [nM]	apparent Kd [4] [nM]
CAGUAUAACGAAGGAUAUGGAUACAUGAGGAUCACCCAUGUAUUUUUUGUGAUUUUAAAAUUGAUCCAGAAGGUCGUAUAACUG	31.1	29.2		
AAAUAAGUUGCAGGAUAUUAUUUUUAAUAAAUAUAAGAAGGGCAACAAACCUCACAUGAGGAUCACCCAUGUACCCAUGUAUCU	64.3	35.6		
AUGCCCUGAGGAUAUCUCAUCCCGCACAUGAGGAUCACCCAUGUUCUCCUCCGGGCUCCGAGAGAAGGCAGGCCCA	55.6	87.2		
AUUUCGUUAGCAGGAUAUGGACAGGCCUGUCCGUAUUGAGUCAGUAACAUGAGGAUCACCCAUGUCCAGAAGGGCUCGAAGUAG	8.06	13.9		
ACGUCUUAGUAGAAGGGACUUCGGCUGGUAAGCAUCAUCUCCUUCUCACAUGAGGAUCACCCAUGUCAGGAUAUACUAAGAGUC	7.24	7.35		
GCCAGUUAUGUAGGAUAUGCGCGGCGAGCCUGAGCAGAAGGACAUGAGGAUCACCCAUGUGUUGCGGUCUGAGUACUGAUCGCU	30.1	155		
CAGAAGUCAGGAUAUGCAUGGCGGGACUUGCGUCGUGGCGUGCAGAAGGGACAUGAGGAUCACCCAUGUGGAGA	138	224		
GUAGCUAUCGGAGGAUAUUCAUACCGGAUACGGACAUGAGGAUCACCCAUGUCGCGAAAGCGUUGGGAGAAGGCCGAUAGCUAC			89.2	20.4
AACUCUGAGAAGGAUAUACAGUGCGAAAGGACAGUAGAAGGUUUCACAUGAGGAUCACCCAUGUCGAAUAGUGA	24.7	33.8		
AAUAUGAGCUGGAAUAAACCUAAAACAUGAGGAUCACCCAUGUAGGAUAUCAGCACGAUAAGUGCUGAGAAGGACAACCAGCUC	14.4	13.9		
UGGACCGAGCUAUCGGUUGACUGGGAGGAUAUGACAUGAGGAUCACCCAUGUGGGAUCUAAAUUGUCAGAAGGCUCGUUCUGGG		234		
AAGGAGUUAGGAUAUGCUGCUCGUCACUUGCGUGAUGAGUAGCAGAAGGAACAUGAGGAUCACCCAUGUAAAGA	30.2	24.2		
AGUCGGAGCAGAGGAUAUUACAUGAGGAUCACCCAUGUAAUAAAUGGAAGCUGGAAACAGCAAUGUAAGAAGGCUGCUCCGACA	16.4	47.9		
UUGCAGUCGUCAGGAUAUAGUAUUACGGCCUUUCAUUUCUUCAUACAUGAGGAUCACCCAUGUCGCUAGAAGGGCUUAUCGCUU	14.8	13.2		
AGUGUCAUCGAGAAGGCCUUAACAUGAGGAUCACCCAUGUUGUAACAUGGGAGGAUAUCGAUGAUACAGCUACGUUUCGUAGCA			412	25.5
GGGUACAUCGGAGGAUAUCAUGUAGAUACAUGAGGAUCACCCAUGUCGAUGGAGACAUCGGAGAUUGAGAAGGCCGAUGUACCG			272	10.1
CAUACGUCAGGAUAUCUGAUGUCUAACUUCGGUUAGACAUCAGAGAAGGGACAUGAGGAUCACCCAUGUAUGAA	118	130		
CCUCAGAACAAGAAGGUGGGAGAAGAGUAUAACUAAGGAUAUUGAAAGGGAUGAACAUGAGGAUCACCCAUGUAAGGAAUCGUG	52.8	40.9		
UGAUCUUUUGUUAGGAUAUGCUGGGUUUUUUCUCAGCAGAAGGGACAUGAGGAUCACCCAUGUUCUCUCUUUUU	9.49	11.6		
UGUUAAUAUCGAGGAUAUGUCUAGACACAUGAGGAUCACCCAUGUAUGUGUAUAGAAGGCGAUAUUAACAGCAUGUUACAUGCG			37.2	17.4
GUAGCAUACCGAGGAUAUUCAUACCGGAAACGGACAUGAGGAUCACCCAUGUGGCGAAAGCCUUGGGAGAAGGCGGAAUGCUAC			552	25.1
CUUUCGUGAGGAUAUCAGUAGUAAUAAAAUAAAAUUACUACUGAGAAGGCACAUGAGGAUCACCCAUGUUCCUC	25	138		
UCCGAAUCGUAGAAGGGUGACAUGAGGAUCACCCAUGUGCAGCAGCCGUGAACGGCCAUGCUGCCACAGGAUAUACGAUGGAGU			41.1	56.2
CCUUCUCGUGUCAGGAUAUCCACUCAUCGAAAUUAGGAGAAGGGACAUGAGGAUCACCCAUGUAUACAUGCCAG	73	102		
